Results on one molecule are retold here after ChEMBL document CHEMBL3808357, “Discovery of N-(3-((1-Isonicotinoylpiperidin-4-yl)oxy)-4-methylphenyl)-3-(trifluoromethyl)benzamide (CHMFL-KIT-110) as a Selective, Potent, and Orally Available Type II c-KIT Kinase Inhibitor for Gastrointestinal Stromal Tumors (GISTs)” (J Med Chem, 2016).

The structures appear in SMILES notation. pIC50: −log10 of the molar value. The source made the active and inactive calls. The rule behind the calls is not given here.

Data set [1] in a line: MRT(0 to t) in Sprague-Dawley rat plasma at 1 mg/kg, iv. Type of data set: ADME, organism-based. In a few lines: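 Male Sprague–Dawley rats, 8 weeks old, six in total, fasted overnight; compound dissolved in 5% DMSO/40% PEG400/55% saline (1 mg/mL dosing solution), given iv or orally. About 0.2 mL jugular blood taken with heparin at 1 min–8 h (iv) or 5 min–24 h (oral); plasma separated at 2–8 °C and stored at −80 °C before analysis.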

Data set [2] addresses Mast/stem cell growth factor receptor Kit (Homo sapiens) (UniProt P10721). Kind of data set: Inhibition of cKIT in human GIST48B cells assessed as suppression of ERK phosphorylation at T202/Y204 up to 10 uM after 2 hrs by Western blot analysis. Type of data set: cell-based.
Data set [3] in a line: AUC(0 to t) in Sprague-Dawley rat plasma at 10 mg/kg, po. Type of data set: ADME, organism-based. In a few lines:
(§1)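 Male Sprague-Dawley rats, 8 weeks old, fasted overnight, dosed iv or orally. Formulation was 5% DMSO/40% PEG400/55% saline at 1 mg/mL. Blood (~0.2 mL) was drawn from the jugular vein into heparin. Sampling: iv at 1 min to 8 h; oral at 5 min to 24 h. Plasma was separated by centrifugation at 2−8 °C and stored at −80 °C.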

The target of data set [4] is Mast/stem cell growth factor receptor Kit (Homo sapiens) (UniProt P10721). Put plainly: Inhibition of cKIT autophosphorylation at Y703 in human GIST48B cells up to 10 uM after 2 hrs by Western blot analysis. In kind it is cell-based. In general terms: Immunoblotting shows a protein as a band on a membrane.
Mast/stem cell growth factor receptor Kit (Homo sapiens), sequence (P10721 whole entry, the tested form may be a part): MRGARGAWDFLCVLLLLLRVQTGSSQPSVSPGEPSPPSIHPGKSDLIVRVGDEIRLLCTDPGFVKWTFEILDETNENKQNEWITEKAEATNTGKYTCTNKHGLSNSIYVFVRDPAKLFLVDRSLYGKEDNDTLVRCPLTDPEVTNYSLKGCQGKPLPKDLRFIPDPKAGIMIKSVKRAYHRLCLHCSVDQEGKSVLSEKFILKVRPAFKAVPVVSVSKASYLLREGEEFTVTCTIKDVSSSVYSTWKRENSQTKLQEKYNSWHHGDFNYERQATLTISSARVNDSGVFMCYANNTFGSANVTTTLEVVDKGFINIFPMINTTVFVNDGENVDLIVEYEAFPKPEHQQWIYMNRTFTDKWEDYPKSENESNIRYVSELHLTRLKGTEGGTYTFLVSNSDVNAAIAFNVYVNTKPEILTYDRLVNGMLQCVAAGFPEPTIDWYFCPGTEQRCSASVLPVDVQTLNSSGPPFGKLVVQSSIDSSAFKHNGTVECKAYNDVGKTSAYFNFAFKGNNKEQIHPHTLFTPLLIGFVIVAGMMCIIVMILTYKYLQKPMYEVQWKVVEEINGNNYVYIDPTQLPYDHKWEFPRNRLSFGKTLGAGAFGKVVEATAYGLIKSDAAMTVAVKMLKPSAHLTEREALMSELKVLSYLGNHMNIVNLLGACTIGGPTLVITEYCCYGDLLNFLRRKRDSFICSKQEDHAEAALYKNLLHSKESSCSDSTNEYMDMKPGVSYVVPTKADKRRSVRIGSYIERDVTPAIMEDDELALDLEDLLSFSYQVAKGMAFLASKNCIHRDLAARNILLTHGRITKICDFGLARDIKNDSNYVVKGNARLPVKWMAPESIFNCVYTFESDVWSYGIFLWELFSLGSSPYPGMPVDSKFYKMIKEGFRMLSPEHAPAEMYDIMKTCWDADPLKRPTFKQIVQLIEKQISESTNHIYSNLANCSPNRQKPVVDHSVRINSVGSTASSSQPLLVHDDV
Data set [5] in a line: Antiproliferative activity against FLT3-ITD dependent human MOLM14 cells assessed as reduction in cell viability after 72 hrs by celltiter-glo/CCK8 assay. Type of data set: functional. Particulars: MOLM-14, 72 h. The method, boiled down: (§2)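 Cells were seeded at 1 to 3 × 10⁴ cells/mL with serial compound concentrations and incubated 72 h at 37 °C, 5% CO₂. Viability was read by CellTiter-Glo luminescence or CCK-8 absorbance (450/655 nm). GI50 values are from triplicate testing. GIST-T1 and CHO were grown in DMEM/10% FBS; GIST-882, GIST-48B and MV4-11 in IMDM/10% FBS; other lines in RPMI 1640/10% FBS.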
In general terms: Cellular ATP, detected with luciferase, serves as a proxy for viable cell number.

Data set [6] deals with Mast/stem cell growth factor receptor Kit (Homo sapiens), P10721 [T670I]. Kind of data set: Inhibition of Tel-fused cKIT T670I mutant (unknown origin) transfected in mouse BAF3 cells assessed as decrease in cell proliferation after 72 hrs by celltiter-glo/CCK8 assay. In kind it is cell-based. In a few lines:
(§3)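 Stable BaF3 lines made by retroviral transduction with mutagenized TEL-KIT MSCV vectors, puromycin selection 48 h, then gradual IL-3 withdrawal until IL-3-independent; grown in RPMI 1640 with 10% FBS. Cells at 1 to 3 × 10⁴ cells/mL exposed to a concentration series for 72 h; viability read by CellTiter-Glo luminescence or CCK-8 absorbance (450/655 nm); GI50 from triplicate testing.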

A short description of data set [7]: Antiproliferative activity against human Rec1 cells assessed as reduction in cell viability after 72 hrs by celltiter-glo/CCK8 assay. In kind it is functional. Particulars: Rec1, 72 h. The method, boiled down: as §2
The nature of data set [8]: Cmax in Sprague-Dawley rat plasma at 1 mg/kg, iv. In kind it is ADME, organism-based. Further details: dose 1 mg/kg, route intravenous. In a few lines:
as §1

Data set [9] has as its target T1, Epithelial discoidin domain-containing receptor 1 (Homo sapiens, UniProt Q08345). Put plainly: Inhibition of GST-tagged human DDR1 expressed in baculovirus after 1 hr by Z-lyte assay.
A short description of data set [10]: Antitumor activity against human GISTT1 cells xenografted in nu/nu mouse assessed as tumor growth inhibition at 50 mg/kg/day administered through oral gavage after 21 days. Particulars: 504 h, read-out: TGI. In kind it is functional. The method, boiled down: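 Female nu/nu mice, 6 weeks old, received 5 × 10⁶ GIST-T1 cells in PBS/Matrigel (1:1) subcutaneously in the right flank. At 100−200 mm³, six mice per group were dosed daily by oral gavage at 25, 50 or 100 mg/kg/d in 0.5% methylcellulose/0.4% Tween80, or vehicle. Tumor volume was taken as (W²×L)/2, with body weight and tumor measured daily. Tumors were stained for Ki67 (IHC, 1:50 antibody) and by TUNEL.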
On the technique in general: In xenograft studies the graft and the host belong to different species.

The nature of data set [11]: Half life in Sprague-Dawley rat plasma at 1 mg/kg, iv. In kind it is ADME, organism-based. The method, boiled down: as §1
The subject of data set [12] is GIST48B. Put plainly: Induction of apoptosis in human GIST48B cells assessed as PARP cleavage up to 3 uM after 72 hrs by Western blot analysis. Type of data set: functional, cell-based.
The target in data set [13] is Mast/stem cell growth factor receptor Kit (Homo sapiens) (UniProt P10721). Kind of data set: Inhibition of Tel-fused cKIT L567P mutant (unknown origin) transfected in mouse BAF3 cells assessed as decrease in cell proliferation after 72 hrs by celltiter-glo/CCK8 assay. In kind it is cell-based.
For data set [14], the target named is Platelet-derived growth factor receptor beta (Homo sapiens, UniProt P09619). Put plainly: Inhibition of PDGFRbeta phosphorylation at Y857 in human GIST48B cells up to 10 uM after 2 hrs by Western blot analysis. In kind it is cell-based. The method, boiled down:
(§4)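 Cells were washed in cold PBS, lysed in RIPA and immunoblotted for phospho and total proteins, including pPDGFRα Y849/PDGFRβ Y857 and β-actin.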

Data set [15] deals with Mast/stem cell growth factor receptor Kit (Homo sapiens), P10721 [N822K]. Put plainly: Inhibition of Tel-fused cKIT N822K mutant (unknown origin) transfected in mouse BAF3 cells assessed as decrease in cell proliferation after 72 hrs by celltiter-glo/CCK8 assay. In kind it is cell-based.
Mast/stem cell growth factor receptor Kit (Homo sapiens), P10721 [N822K], sequence (P10721 whole entry N822K, the tested form may be a part): as the sequence (P10721 whole entry, the tested form may be a part) above, with N822K counted along it
In data set [16] the target is Mast/stem cell growth factor receptor Kit (Homo sapiens) (UniProt P10721). Kind of data set: Inhibition of Tel-fused cKIT (unknown origin) transfected in mouse BAF3 cells assessed as decrease in cell proliferation after 72 hrs by celltiter-glo/CCK8 assay. Type of data set: cell-based. The method, boiled down:
as §2

The target is the same in data set [17]. Kind of data set: Inhibition of cKIT in human GIST882 cells assessed as suppression of S6K phosphorylation at T389 up to 10 uM after 2 hrs by Western blot analysis. In kind it is cell-based.
The target is the same in data set [18]. Put plainly: Inhibition of cKIT autophosphorylation at Y719 in human GISTT1 cells up to 10 uM after 2 hrs by Western blot analysis. In kind it is cell-based.
For data set [19], the target named is Platelet-derived growth factor receptor alpha (Homo sapiens) (UniProt P16234). Put plainly: Inhibition of PDGFRalpha phosphorylation at Y849 in human GIST48B cells up to 10 uM after 2 hrs by Western blot analysis. Type of data set: cell-based. The method, boiled down:
as §4

For data set [20], the target named is Mast/stem cell growth factor receptor Kit (Homo sapiens) (UniProt P10721). Put plainly: Inhibition of cKIT in human GISTT1 cells assessed as suppression of AKT phosphorylation at S473 up to 10 uM after 2 hrs by Western blot analysis. In kind it is cell-based.
For data set [21], the target named is T1, Epithelial discoidin domain-containing receptor 1. Kind of data set: Inhibition of human wild type partial length DDR1 expressed in bacterial expression system assessed as residual activity at 1 uM by KinomeScan method. In a few lines:
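KinomeScan competitive binding panel of 468 kinases and mutants, compound tested at 1 μM; read-out is percent activity remaining (binding relative to control).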

Data set [22] concerns Mast/stem cell growth factor receptor Kit (Homo sapiens), P10721 [V559D,V654A]. Put plainly: Inhibition of Tel-fused cKIT V559D/V654A double mutant (unknown origin) transfected in mouse BAF3 cells assessed as decrease in cell proliferation after 72 hrs by celltiter-glo/CCK8 assay. Type of data set: cell-based. In a few lines: as §3
Mast/stem cell growth factor receptor Kit (Homo sapiens), P10721 [V559D,V654A], sequence (P10721 whole entry V559D/V654A, the tested form may be a part): as the sequence (P10721 whole entry, the tested form may be a part) above, with V559D, V654A counted along it
Data set [23] relates to Rattus norvegicus. Put plainly: Apparent volume of distribution in Sprague-Dawley rat plasma at 10 mg/kg, po. In kind it is ADME, organism-based. Particulars: in vivo. The method, boiled down: as §1
Data set [24] in a line: AUC(0 to infinity) in Sprague-Dawley rat plasma at 1 mg/kg, iv. In kind it is ADME, organism-based. Further details: dose 1 mg/kg, time infinity, route intravenous. In a few lines: as §1

T1 sequence (Q08345 whole entry, the tested form may be a part): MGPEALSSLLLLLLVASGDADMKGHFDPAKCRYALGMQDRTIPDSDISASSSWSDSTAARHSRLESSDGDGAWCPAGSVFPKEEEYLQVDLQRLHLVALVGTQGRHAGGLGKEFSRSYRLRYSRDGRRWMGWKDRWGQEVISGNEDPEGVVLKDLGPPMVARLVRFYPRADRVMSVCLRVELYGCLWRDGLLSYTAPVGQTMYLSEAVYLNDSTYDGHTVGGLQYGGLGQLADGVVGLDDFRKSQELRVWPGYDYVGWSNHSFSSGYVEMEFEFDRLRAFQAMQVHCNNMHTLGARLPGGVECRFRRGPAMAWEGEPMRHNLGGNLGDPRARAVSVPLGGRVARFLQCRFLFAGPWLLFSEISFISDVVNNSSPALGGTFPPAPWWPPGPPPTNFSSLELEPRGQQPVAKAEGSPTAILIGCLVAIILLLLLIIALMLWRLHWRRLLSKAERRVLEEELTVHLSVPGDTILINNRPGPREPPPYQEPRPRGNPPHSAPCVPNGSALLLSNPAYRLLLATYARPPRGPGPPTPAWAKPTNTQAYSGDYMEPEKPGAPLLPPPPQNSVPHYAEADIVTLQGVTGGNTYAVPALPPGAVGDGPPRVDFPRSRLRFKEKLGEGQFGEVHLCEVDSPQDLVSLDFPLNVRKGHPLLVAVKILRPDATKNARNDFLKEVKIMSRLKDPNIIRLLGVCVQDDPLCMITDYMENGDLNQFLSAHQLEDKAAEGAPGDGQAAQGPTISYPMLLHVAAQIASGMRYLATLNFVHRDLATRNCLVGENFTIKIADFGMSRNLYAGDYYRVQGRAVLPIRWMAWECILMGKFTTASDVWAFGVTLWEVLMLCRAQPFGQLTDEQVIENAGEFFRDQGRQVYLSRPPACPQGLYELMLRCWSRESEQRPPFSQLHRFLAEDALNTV
Platelet-derived growth factor receptor beta, sequence (P09619 whole entry): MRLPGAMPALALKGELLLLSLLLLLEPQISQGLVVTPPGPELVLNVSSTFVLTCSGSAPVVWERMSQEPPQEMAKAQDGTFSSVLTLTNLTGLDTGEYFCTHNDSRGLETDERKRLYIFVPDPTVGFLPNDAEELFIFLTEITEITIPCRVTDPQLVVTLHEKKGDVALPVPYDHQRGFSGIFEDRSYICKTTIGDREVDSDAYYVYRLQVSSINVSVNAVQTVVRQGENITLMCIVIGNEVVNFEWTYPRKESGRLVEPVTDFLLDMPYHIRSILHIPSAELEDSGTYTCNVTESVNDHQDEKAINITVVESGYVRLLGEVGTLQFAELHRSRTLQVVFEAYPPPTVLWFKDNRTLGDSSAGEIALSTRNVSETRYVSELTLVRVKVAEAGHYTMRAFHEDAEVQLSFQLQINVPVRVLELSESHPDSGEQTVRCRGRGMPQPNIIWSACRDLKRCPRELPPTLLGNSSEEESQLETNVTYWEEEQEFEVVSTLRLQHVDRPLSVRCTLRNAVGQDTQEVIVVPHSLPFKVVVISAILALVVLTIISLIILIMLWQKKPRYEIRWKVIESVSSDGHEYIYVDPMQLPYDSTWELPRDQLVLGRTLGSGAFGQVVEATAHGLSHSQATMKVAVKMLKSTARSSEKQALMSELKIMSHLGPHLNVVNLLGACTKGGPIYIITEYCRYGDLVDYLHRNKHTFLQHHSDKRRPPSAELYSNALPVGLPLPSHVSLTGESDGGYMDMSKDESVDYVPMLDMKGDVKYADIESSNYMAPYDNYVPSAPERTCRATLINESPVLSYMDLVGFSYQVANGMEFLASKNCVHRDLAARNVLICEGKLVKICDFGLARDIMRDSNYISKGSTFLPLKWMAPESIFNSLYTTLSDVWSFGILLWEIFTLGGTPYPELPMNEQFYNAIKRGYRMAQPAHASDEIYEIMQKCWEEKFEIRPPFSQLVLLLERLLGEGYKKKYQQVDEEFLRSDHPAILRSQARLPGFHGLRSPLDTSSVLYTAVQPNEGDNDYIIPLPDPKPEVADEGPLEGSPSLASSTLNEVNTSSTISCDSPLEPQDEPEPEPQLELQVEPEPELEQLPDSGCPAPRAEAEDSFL
Platelet-derived growth factor receptor alpha (Homo sapiens), sequence (P16234 whole entry): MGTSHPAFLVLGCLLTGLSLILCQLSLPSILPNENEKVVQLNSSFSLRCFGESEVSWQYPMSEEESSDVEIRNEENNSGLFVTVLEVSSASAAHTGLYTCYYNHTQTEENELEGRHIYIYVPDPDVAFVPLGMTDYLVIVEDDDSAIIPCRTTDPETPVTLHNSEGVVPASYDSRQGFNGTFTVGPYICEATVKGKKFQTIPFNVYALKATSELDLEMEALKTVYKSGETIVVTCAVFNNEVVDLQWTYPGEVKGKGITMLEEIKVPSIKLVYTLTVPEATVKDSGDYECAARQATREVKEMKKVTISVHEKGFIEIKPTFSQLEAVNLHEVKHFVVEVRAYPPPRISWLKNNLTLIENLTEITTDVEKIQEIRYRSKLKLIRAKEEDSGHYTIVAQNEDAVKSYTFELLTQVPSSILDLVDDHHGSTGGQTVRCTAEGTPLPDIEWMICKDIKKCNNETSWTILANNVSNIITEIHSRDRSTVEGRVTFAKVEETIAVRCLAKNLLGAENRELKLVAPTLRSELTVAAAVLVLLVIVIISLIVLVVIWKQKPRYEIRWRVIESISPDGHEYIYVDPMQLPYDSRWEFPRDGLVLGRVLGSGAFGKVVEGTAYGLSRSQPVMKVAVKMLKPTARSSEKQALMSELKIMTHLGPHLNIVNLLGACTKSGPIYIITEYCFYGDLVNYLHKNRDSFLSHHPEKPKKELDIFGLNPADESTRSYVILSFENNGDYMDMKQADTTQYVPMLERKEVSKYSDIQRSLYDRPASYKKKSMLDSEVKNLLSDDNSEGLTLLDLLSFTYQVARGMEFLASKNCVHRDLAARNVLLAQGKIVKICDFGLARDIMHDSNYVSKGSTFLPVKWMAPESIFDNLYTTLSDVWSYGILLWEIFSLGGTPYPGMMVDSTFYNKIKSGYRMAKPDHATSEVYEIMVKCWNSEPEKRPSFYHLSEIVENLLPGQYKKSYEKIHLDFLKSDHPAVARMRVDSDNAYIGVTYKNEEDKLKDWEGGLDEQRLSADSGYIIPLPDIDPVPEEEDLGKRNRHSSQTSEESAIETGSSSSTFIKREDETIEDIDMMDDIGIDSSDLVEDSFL
Mast/stem cell growth factor receptor Kit (Homo sapiens), P10721 [T670I], sequence (P10721 whole entry T670I, the tested form may be a part): as the sequence (P10721 whole entry, the tested form may be a part) above, with T670I counted along it

For the molecule `Cc1ccc(NC(=O)c2cccc(C(F)(F)F)c2)cc1OC1CCN(C(=O)c2ccncc2)CC1`, in data set [1], the MRT last came out at 29 min. The inhibition entry in data set [2] was “inactive”. The same molecule came in with an AUC(0-t) in data set [3] of 715 ng·h/mL. For the same molecule, the inhibition result in data set [4], in data set [14], in [17], in data set [18], in data set [19] and in [20] was “Active” each time. For the same molecule, the GI50 was greater than 10000 nM in data set [5]; 8240 nM in [6]; greater than 10000 nM in data set [7]; 150 nM in data set [13]; 1060 nM in data set [15]; 190 nM in data set [16]. Further, in data set [22], the GI50 stood at 1050 nM. The same molecule gave a Cmax in data set [8] of 511 ng/mL. In [9], this molecule had a pIC50 of 6.90. Moreover, in data set [10], the inhibition in vivo at 50 mg/kg/day was found to be 35%. In [11], this molecule gave a half-life of 27.1 min. The result in data set [12] was inactive. For the same molecule, in data set [21], the Activity was 0.15%. Moreover, the Vz in [23] was determined as 76.407 L/kg. The total exposure AUC(0-inf) in data set [24] is 202 ng·h/mL.

As usually defined, the MRT last is a mean duration of stay, worked out from the concentration-time curve. By AUC(0-t) is commonly meant the area under the concentration-time curve up to a stated or last time point. Read a high AUC(0-t) as high exposure. One may read the GI50 as the concentration that inhibits growth by half. One may read the Cmax as the highest concentration seen after dosing. In general, pIC50 refers to the negative decadic logarithm of the IC50, by convention in mol/L. A word on the half-life: it is the time in which the quantity being followed falls by half. What is called AUC(0-inf) is total exposure, with the tail of the curve extrapolated. Low values mean less exposure, high ones more exposure.
